Experimental data taken from ChEMBL document CHEMBL1144761, “Bioactive polybrominated diphenyl ethers from the marine sponge Dysidea sp” (J Nat Prod, 2008).
The source made the active and inactive calls. The rule behind the calls is not given here.

Columns and labels:
Streptomyces [1] = test: Antibacterial activity against Streptomyces 85E assessed as bald phenotype at 10 ug/disk after 30 hrs by hyphae formation inhibition assay; type: functional; conditions: read-out: IZ
How it was run: (§1)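 Mycelial fragments spread on minimal medium ISP 4 agar to form a lawn; compound-impregnated 6 mm paper disks placed on surface; incubated 30 h at 30 °C. Zone diameter recorded as clear (growth and sporulation inhibited) or bald (substrate hyphae without aerial hyphae); >9 mm counted active. Stocks in DMSO or methanol; solvent negative control, surfactin positive control.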

Streptomyces [2] = test: Antibacterial activity against Streptomyces 85E assessed as bald phenotype at 5 ug/disk after 30 hrs by hyphae formation inhibition assay; type: functional; conditions: read-out: IZ; how it was run: as §1
Streptomyces [3] = test: Antibacterial activity against Streptomyces 85E assessed as bald phenotype at 2.5 ug/disk after 30 hrs by hyphae formation inhibition assay; type: functional; conditions: read-out: IZ; how it was run: as §1
MCF7 [4] = test: Antiproliferative activity against human MCF7 cells; type: functional, cell-based
How it was run: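 MCF-7 cells grown in IMEM with 5% FBS and penicillin/streptomycin at 37 °C, 5% CO2, plated in 96-well plates with compounds in DMSO at five concentrations. After 2 days, glutaraldehyde-fixed, crystal violet-stained, dye solubilised in Triton X-100, A560 minus A405 read. % growth relative to day-0 and DMSO wells; IC50 read graphically from dose–response curve, triplicate.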

Streptomyces [5] = test: Antibacterial activity against Streptomyces 85E assessed as bald phenotype at 20 ug/disk after 30 hrs by hyphae formation inhibition assay; type: functional; conditions: read-out: IZ; how it was run: as §1
MCF7 [6] = test: Cell cycle arrest in human MCF7 cells by accumulation at G1 phase at 10 uM by flow cytometry; type: functional, cell-based
How it was run: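 MCF-7 cells, 1 × 10^5 per well, held 2 days in serum-free, antibiotic-free, phenol red-free IMEM to induce G1 arrest. Compound or DMSO added 30 min before FBS to 5% final; serum-free wells as negative controls; U0126 50 µM comparator. After 24 h, cells fixed in ice-cold 80% ethanol, propidium iodide stained, phases measured by flow cytometry; n = 3.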

MCF7 [7] = test: Cytotoxicity against human MCF7 cells at >10 uM; type: functional, cell-based
Streptomyces [8] = test: Antibacterial activity against Streptomyces 85E assessed as clear zone at 20 ug/disk after 30 hrs by hyphae formation inhibition assay; type: functional; conditions: read-out: IZ; how it was run: as §1
Streptomyces [9] = test: Antibacterial activity against Streptomyces 85E assessed as clear zone at 10 ug/disk after 30 hrs by hyphae formation inhibition assay; type: functional; conditions: read-out: IZ; how it was run: as §1
Streptomyces [10] = test: Antibacterial activity against Streptomyces 85E assessed as clear zone at 5 ug/disk after 30 hrs by hyphae formation inhibition assay; type: functional; conditions: read-out: IZ; how it was run: as §1
Streptomyces [11] = test: Antibacterial activity against Streptomyces 85E assessed as clear zone at 2.5 ug/disk after 30 hrs by hyphae formation inhibition assay; type: functional; conditions: read-out: IZ; how it was run: as §1

Row | Compound | zone of inhibition at 10 µg/disc (Streptomyces [1]) | zone of inhibition at 5 µg/disc (Streptomyces [2]) | zone of inhibition at 2.5 µg/disc (Streptomyces [3]) | IC50 (MCF7 [4]) | zone of inhibition at 20 µg/disc (Streptomyces [5]) | Activity (MCF7 [6]) | Activity (MCF7 [7]) | zone of inhibition at 20 µg/disc (Streptomyces [8]) | zone of inhibition at 10 µg/disc (Streptomyces [9]) | zone of inhibition at 5 µg/disc (Streptomyces [10]) | zone of inhibition at 2.5 µg/disc (Streptomyces [11])
1 | COc1c(O)c(Oc2ccc(Br)cc2Br)c(Br)c(Br)c1Br | 12 mm | 11 mm | 10 mm | 8.69 µM | 12 mm | – | – | – | – | – | –
2 | Oc1cc(Br)cc(Br)c1Oc1ccc(Br)cc1Br | – | – | – | 2.84 µM | – | Active | Active | 20 mm | 17 mm | 16 mm | 13 mm
3 | Oc1c(Br)c(Br)cc(Br)c1Oc1ccccc1Br | – | – | – | 6.96 µM | – | – | – | 20 mm | 18 mm | 13 mm | 12 mm
4 | Oc1c(Br)cc(Br)c(Br)c1Oc1ccc(Br)cc1Br | 2 mm | 15 mm | 13 mm | 8.73 µM | 3 mm | – | – | 12 mm | 12 mm | – | –
5 | Oc1c(Br)ccc(Br)c1Oc1ccc(Br)cc1Br | – | 11 mm | 10 mm | 6.89 µM | – | – | – | 14 mm | 13 mm | – | –
6 | Oc1c(Br)c(Br)cc(Br)c1Oc1ccc(Br)cc1Br | 13 mm | 11 mm | 10 mm | 7.52 µM | 14 mm | – | – | – | – | – | –
7 | Oc1c(Oc2ccc(Br)cc2Br)ccc(Br)c1Br | 14 mm | 13 mm | 10 mm | 7.23 µM | – | – | – | 13 mm | – | – | –
8 | Oc1c(Br)c(Br)c(Br)c(Br)c1Oc1ccc(Br)cc1Br | – | 12 mm | 12 mm | 9.48 µM | – | – | – | 15 mm | 13 mm | – | –
9 | Oc1c(Br)cc(Br)cc1Oc1ccc(Br)cc1Br | 13 mm | 12 mm | 10 mm | 8.9 µM | – | – | – | 13 mm | – | – | –
